Test [1] has as its target Fibroblast growth factor receptor 1 (Homo sapiens) (UniProt P11362). The test can be described thus: Inhibition of human N-terminal GST-fused FGFR1 cytoplasmic domain (398 to 822 (end)residues) expressed in baculovirus expression system at 20 uM measured after 1 hr in presence of peptide substrate and ATP by off-chip mobility shift assay relative to control. A digest of the protocol:
(§1)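 Off-chip mobility shift assay. Product and substrate peptides were separated; activity was taken as P/(P+S). Complete reaction was set as 0% inhibition and enzyme-free background as 100%. Run in triplicate, mean ± SD.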

In test [2] the target is High affinity nerve growth factor receptor (Homo sapiens) (UniProt P04629). The test can be described thus: Inhibition of human N-terminal GST-fused TRKA cytoplasmic domain (436 to 790 (end)residues) expressed in baculovirus expression system at 20 uM measured after 1 hr in presence of peptide substrate and ATP by off-chip mobility shift assay relative to control. A digest of the protocol: as §1

The target of test [3] is Ephrin type-A receptor 2 (Homo sapiens) (UniProt P29317). The test can be described thus: Inhibition of EPHA2 (unknown origin) at 20 uM measured after 1 hr in presence of peptide substrate and ATP by off-chip mobility shift assay relative to control. In short, it runs like this: as §1
For test [4], the target named is Platelet-derived growth factor receptor alpha (Homo sapiens) (UniProt P16234). The experiment in a line: Inhibition of human N-terminal GST-fused PDGFRalpha cytoplasmic domain (550 to 1089 (end)residues) expressed in baculovirus expression system at 20 uM measured after 1 hr in presence of peptide substrate and ATP by off-chip mobility shift assay relative to control. In short, it runs like this:
as §1

Test [5] deals with Receptor-type tyrosine-protein kinase FLT3 (Homo sapiens) (UniProt P36888). The test can be described thus: Inhibition of human N-terminal GST-fused FLT3 cytoplasmic domain (564 to 993 (end)residues) expressed in baculovirus expression system at 20 uM measured after 1 hr in presence of peptide substrate and ATP by off-chip mobility shift assay relative to control. A digest of the protocol:
as §1

The species named for the next test is Homo sapiens. The test can be described thus: Inhibition of human full-length N-terminal His-tagged ABL (2 to 1130 (end)residues) expressed in baculovirus expression system at 20 uM measured after 1 hr in presence of peptide substrate and ATP by off-chip mobility shift assay relative to control. A digest of the protocol: as §1
The target in test [6] is T1, Protein smoothened (Homo sapiens, UniProt Q99835). The test can be described thus: Inhibition of SMO in human PC9-OR cells assessed as reduction in GLI1 expression at antiproliferative IC50 measured after 72 hrs by Western blot analysis. It counts as functional, cell-based. In general terms: Immunoblotting shows a protein as a band on a membrane.
Test [7] has as its target Angiopoietin-1 receptor (Homo sapiens) (UniProt Q02763). The experiment in a line: Inhibition of human N-terminal GST-fused TIE2 cytoplasmic domain (771 to 1124 (end)residues) expressed in baculovirus expression system at 20 uM measured after 1 hr in presence of peptide substrate and ATP by off-chip mobility shift assay relative to control. A digest of the protocol: as §1

Test [8] has as its target T1, Protein smoothened. The test can be described thus: Displacement of [3H]-cyclopamine from SMO receptor (unknown origin) expressed in HEK293T cell membranes measured after 4 hrs by liquid scintillation spectrometry. Also on record: species or system Cell membrane. A digest of the protocol:
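Incubation of 15 μg HEK293T-WT SMO membranes (Kd 20 nM, Bmax 6.2 pmol/mg) with 25 nM [3H]-cyclopamine and varied compound, 4 h at RT, in 50 mM HEPES, 5 mM MgCl2, 0.02% BSA. Nonspecific binding was taken with 25 μM compound plus vismodegib. Bound ligand was separated on PEI-soaked GF/C filters, washed with ice-cold PBS/0.01% Triton X-100, and counted by scintillation; IC50 converted to Ki by Cheng–Prusoff.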

Test [9] addresses Epidermal growth factor receptor (Homo sapiens) (UniProt P00533). The experiment in a line: Inhibition of human N-terminal GST-fused EGFR cytoplasmic domain (669 to 1210 (end)residues) expressed in baculovirus expression system at 20 uM measured after 1 hr in presence of peptide substrate and ATP by off-chip mobility shift assay relative to control. A digest of the protocol:
as §1

The target of test [10] is Tyrosine-protein kinase SYK (Homo sapiens) (UniProt P43405). The experiment in a line: Inhibition of human full-length N-terminal GST-fused SYK (1 to 635 (end)residues) expressed in baculovirus expression system at 20 uM measured after 1 hr in presence of peptide substrate and ATP by off-chip mobility shift assay relative to control. A digest of the protocol: as §1
For test [11], the target named is T2, Tyrosine-protein kinase receptor TYRO3 (Homo sapiens) (UniProt Q06418).
T2 sequence (whole entry): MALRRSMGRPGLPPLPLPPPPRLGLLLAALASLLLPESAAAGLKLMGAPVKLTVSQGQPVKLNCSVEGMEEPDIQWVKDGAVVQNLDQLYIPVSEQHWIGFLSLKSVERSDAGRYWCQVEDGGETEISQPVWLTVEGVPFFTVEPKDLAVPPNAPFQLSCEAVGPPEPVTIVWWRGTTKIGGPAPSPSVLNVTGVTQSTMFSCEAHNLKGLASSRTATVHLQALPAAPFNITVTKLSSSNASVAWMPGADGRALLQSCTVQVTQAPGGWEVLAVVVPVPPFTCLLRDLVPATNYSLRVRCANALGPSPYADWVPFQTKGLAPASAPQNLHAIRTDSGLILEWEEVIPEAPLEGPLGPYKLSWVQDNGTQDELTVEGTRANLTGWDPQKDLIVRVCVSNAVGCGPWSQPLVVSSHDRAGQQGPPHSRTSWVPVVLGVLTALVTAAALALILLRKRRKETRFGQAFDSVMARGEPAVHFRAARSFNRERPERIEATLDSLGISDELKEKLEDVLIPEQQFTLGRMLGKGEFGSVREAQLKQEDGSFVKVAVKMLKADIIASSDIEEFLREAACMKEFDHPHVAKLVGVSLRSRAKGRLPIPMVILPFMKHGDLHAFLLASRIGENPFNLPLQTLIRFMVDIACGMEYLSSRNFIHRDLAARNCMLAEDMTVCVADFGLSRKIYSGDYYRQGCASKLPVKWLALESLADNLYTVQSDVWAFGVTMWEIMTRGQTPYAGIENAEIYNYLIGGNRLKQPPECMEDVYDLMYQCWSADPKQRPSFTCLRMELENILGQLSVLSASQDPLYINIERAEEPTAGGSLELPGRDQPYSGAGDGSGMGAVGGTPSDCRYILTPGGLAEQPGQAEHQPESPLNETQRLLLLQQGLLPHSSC
The experiment in a line: Inhibition of human N-terminal GST-fused TYRO3 cytoplasmic domain (453 to 890 (end)residues) expressed in baculovirus expression system at 20 uM measured after 1 hr in presence of peptide substrate and ATP by off-chip mobility shift assay relative to control. In short, it runs like this: as §1

Consider four molecules from ChEMBL document CHEMBL6134769, “Discovery of N-substituted-2-oxoindolin benzoylhydrazines as c-MET/SMO modulators in EGFRi-resistant non-small cell lung cancer” (RSC Med Chem, 2025).

Activity calls are given as the source filed them. The rule behind the calls is not given here.

For orientation: inhibition means how much of the control response was suppressed. For orientation: Ki means the equilibrium dissociation constant of an inhibitor or competing ligand from its target. Lower therefore signals tighter binding.

Epidermal growth factor receptor (Homo sapiens), sequence (P00533 whole entry, the tested form may be a part): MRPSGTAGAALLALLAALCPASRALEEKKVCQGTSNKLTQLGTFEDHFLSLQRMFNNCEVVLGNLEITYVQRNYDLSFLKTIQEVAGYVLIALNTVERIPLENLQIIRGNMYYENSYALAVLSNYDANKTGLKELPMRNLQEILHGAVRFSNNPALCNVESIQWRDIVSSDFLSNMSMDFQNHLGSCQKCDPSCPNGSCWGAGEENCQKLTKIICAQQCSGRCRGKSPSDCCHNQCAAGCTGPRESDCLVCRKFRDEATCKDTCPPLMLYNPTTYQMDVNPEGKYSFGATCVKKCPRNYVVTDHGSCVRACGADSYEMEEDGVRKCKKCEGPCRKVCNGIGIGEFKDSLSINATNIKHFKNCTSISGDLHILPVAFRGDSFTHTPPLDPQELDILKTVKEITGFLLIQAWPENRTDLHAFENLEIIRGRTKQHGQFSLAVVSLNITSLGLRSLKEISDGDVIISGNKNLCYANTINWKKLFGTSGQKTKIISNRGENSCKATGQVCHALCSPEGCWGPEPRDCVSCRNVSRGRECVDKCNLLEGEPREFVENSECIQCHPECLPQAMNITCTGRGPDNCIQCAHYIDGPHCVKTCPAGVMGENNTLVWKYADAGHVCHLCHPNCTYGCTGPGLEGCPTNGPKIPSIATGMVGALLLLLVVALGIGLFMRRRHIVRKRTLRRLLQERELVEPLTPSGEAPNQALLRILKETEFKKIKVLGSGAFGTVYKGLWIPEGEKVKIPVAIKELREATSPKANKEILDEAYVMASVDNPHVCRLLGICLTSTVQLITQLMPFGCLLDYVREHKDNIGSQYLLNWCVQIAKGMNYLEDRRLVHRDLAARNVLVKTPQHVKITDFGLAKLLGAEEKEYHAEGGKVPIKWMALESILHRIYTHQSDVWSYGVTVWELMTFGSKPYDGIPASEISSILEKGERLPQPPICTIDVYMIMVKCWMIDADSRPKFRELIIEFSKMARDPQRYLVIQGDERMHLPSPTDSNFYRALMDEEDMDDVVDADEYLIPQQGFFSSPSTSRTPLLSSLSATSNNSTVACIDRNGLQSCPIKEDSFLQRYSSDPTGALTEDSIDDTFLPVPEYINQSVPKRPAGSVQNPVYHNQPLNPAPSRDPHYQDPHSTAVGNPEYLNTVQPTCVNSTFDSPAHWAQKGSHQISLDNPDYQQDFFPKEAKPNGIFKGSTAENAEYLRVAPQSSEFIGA
Ephrin type-A receptor 2 (Homo sapiens), sequence (P29317 whole entry, the tested form may be a part): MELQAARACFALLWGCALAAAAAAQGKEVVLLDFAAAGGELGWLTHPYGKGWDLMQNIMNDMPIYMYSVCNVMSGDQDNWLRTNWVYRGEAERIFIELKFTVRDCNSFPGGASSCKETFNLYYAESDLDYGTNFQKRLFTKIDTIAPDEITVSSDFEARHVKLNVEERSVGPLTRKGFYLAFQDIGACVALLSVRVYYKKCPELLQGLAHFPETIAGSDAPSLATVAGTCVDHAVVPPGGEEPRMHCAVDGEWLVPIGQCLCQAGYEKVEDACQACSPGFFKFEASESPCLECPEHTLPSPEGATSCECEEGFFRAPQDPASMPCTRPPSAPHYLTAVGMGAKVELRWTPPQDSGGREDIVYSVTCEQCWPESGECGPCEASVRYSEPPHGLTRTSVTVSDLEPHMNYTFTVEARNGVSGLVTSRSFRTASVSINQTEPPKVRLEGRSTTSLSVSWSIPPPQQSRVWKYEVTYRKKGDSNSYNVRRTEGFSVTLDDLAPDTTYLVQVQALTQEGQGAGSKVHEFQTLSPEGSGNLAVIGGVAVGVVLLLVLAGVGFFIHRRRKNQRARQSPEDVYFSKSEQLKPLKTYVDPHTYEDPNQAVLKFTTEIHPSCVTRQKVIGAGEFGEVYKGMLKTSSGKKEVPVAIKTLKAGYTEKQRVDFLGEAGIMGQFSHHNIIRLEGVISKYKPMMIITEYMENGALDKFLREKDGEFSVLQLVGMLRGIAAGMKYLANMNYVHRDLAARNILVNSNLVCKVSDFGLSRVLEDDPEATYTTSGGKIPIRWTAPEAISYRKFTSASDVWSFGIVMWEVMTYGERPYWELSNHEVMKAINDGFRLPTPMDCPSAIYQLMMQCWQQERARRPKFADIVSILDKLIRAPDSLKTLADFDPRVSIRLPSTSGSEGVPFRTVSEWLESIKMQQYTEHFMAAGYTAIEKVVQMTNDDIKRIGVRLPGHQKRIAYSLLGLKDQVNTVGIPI
T1 sequence (Q99835 whole entry, the tested form may be a part): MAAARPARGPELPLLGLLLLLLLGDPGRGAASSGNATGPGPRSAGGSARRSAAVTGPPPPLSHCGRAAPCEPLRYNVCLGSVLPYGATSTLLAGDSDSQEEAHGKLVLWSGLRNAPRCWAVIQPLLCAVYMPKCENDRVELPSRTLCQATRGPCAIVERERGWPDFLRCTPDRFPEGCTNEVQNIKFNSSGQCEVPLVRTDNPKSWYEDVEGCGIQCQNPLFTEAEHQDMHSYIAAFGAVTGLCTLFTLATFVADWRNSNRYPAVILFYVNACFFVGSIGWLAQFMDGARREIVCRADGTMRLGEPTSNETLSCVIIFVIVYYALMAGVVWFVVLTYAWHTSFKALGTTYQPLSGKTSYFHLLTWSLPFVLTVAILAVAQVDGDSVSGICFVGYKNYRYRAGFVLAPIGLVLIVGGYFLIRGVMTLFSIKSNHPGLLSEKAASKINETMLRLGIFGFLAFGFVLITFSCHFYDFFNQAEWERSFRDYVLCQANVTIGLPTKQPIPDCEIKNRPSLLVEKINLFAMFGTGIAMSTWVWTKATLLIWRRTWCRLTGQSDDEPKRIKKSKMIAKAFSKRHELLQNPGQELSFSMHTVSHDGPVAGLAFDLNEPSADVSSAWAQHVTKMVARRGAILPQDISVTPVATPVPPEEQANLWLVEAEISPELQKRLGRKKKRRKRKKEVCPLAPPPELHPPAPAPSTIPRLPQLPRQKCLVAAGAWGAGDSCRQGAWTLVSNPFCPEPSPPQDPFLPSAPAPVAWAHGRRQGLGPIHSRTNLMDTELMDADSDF
Platelet-derived growth factor receptor alpha (Homo sapiens), sequence (P16234 whole entry, the tested form may be a part): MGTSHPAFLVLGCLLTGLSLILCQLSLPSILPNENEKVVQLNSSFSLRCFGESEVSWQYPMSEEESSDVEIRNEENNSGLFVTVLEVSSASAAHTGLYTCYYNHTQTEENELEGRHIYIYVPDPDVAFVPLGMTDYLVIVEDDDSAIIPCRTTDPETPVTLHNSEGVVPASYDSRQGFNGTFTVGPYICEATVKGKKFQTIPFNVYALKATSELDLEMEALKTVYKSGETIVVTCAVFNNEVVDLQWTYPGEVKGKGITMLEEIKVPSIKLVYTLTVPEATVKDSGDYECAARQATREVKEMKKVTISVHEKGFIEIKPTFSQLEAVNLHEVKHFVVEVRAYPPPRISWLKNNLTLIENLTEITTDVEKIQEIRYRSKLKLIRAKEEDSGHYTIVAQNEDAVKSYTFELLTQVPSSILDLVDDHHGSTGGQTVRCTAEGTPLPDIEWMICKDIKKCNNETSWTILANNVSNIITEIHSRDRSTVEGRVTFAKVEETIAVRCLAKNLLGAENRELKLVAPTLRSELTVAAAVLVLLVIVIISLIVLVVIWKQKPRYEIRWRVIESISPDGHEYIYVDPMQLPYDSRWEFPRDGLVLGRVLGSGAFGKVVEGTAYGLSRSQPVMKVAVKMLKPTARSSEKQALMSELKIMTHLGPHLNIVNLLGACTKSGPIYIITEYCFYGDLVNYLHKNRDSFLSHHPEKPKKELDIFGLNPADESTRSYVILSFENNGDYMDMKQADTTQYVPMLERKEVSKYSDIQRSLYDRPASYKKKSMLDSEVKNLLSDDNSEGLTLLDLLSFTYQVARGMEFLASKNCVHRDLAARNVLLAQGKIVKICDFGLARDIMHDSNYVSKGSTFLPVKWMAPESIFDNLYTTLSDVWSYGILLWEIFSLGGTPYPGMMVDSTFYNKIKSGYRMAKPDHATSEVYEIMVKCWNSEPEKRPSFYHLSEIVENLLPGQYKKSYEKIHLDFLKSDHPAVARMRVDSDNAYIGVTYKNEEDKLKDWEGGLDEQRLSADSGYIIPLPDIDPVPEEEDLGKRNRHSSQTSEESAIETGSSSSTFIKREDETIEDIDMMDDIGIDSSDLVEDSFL
High affinity nerve growth factor receptor (Homo sapiens), sequence (P04629 33-796 limits assumed): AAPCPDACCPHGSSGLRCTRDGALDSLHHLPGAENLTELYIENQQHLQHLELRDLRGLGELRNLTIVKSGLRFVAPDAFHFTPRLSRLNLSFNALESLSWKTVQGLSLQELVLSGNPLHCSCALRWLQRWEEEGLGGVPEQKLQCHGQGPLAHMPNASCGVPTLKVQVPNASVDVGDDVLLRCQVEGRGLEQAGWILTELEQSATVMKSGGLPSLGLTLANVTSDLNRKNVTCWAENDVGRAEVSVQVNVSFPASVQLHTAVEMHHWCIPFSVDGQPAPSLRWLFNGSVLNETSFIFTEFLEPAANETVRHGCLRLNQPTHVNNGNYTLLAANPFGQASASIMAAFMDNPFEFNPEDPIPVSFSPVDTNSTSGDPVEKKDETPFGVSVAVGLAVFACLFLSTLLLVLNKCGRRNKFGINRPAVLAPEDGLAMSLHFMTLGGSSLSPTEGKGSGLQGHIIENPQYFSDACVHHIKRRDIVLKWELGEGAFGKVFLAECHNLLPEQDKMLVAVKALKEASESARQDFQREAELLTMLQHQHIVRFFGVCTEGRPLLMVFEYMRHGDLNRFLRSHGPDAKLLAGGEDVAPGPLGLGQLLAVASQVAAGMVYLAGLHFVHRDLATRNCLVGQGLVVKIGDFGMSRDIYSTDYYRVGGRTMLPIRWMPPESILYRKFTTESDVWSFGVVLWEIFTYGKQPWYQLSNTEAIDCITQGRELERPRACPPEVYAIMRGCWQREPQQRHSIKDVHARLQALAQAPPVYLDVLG

For the molecule `O=C(CN1C(=O)/C(=N\NC(=O)c2cc(Br)ccc2O)c2c(Br)cccc21)Nc1ccc([N+](=O)[O-])cc1`, the inhibition in test [1] stood at 81.6%; in [2], 65.9%; in [3], 71.5%; in test [4], 63.3%; in test [5] it was 55.8%; in the test listed under Homo sapiens, 67.9%. In addition, the inhibition amounted to 89.5% in test [7], 69.3% in test [9], 89.7% in test [10] and 46.4% in [11]. Also, the inhibition result on Protein smoothened [6] is “Active”. This molecule had a Ki on Protein smoothened [8] of 9 nM.

Consider `Cc1ccc(NC(=O)CN2C(=O)/C(=N\NC(=O)c3cc(Br)ccc3O)c3ccc(Cl)cc32)cc1`, for which the inhibition in test [1] worked out at 71.8%; in [2] it was 66.9%; in test [3] it was 62.5%; in test [4] it was 56.5%; in test [5] it was 71.9%; in test [7], 76.7%. The inhibition turned out to be 72.9% in [9], 49.4% in [10] and 51.3% in test [11]. Besides, the inhibition result on Protein smoothened [6] is “Active”. This molecule also yielded a Ki at Protein smoothened [8] of 28 nM.

In the case of `Cc1ccc(NC(=O)CN2C(=O)/C(=N\NC(=O)c3cc(Br)ccc3O)c3ccc(Br)cc32)cc1`, the inhibition is 71.4% in [1]; 64.3% in test [2]; 69.2% in test [3]; 56.7% in [4]; 72.6% in test [5]; 63.5% in the test filed under Homo sapiens. Further, the inhibition in [7] turned out to be 76.7%; in [9], 70.9%; in [10], 54.1%; in test [11], 39.3%. Moreover, the inhibition entry on Protein smoothened [6] was “Active”. The molecule further gave a Ki on Protein smoothened [8] of 11 nM.

For the molecule `Cc1ccc(NC(=O)CN2C(=O)/C(=N\NC(=O)c3cc(Br)ccc3O)c3ccccc32)cc1`, the inhibition was found to be 91.7% in test [1]; 80% in [2]; 95% in [3]; 76.2% in [4]; 89.7% in test [5]; 74.9% in the test filed under Homo sapiens. The inhibition in test [7] amounted to 93.1%; in [9], 85.2%; in test [10], 91.9%; in test [11], 48.5%. Moreover, at Protein smoothened [6], the inhibition result is “Active”. Further, the Ki on Protein smoothened [8] worked out at 185 nM.
